Key:
[1] = Inhibition of beta-lactamase TEM-1 assessed as inactivation rate constant for longer incubation time yield of enzyme by spectrophotometry
[2] = Inhibition of beta-lactamase TEM-1 assessed as inactivation rate constant by spectrophotometry
How it was run: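 Reporter-substrate method at 37°C: purified TEM-1 at 0.25 nM was added to 100 µM nitrocefin plus inhibitor at various concentrations, and hydrolysis was followed at 485 nm for 60 s. kobs was taken from the time courses, and K and k2 came from a plot of [I]/kobs against [I]. Means of at least two independent experiments.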

| Activity [2] [s⁻¹] | Structure (SMILES) | Activity [1] [s⁻¹] |
| --- | --- | --- |
|  | C[C@]1(Cn2ccnn2)[C@H](C(=O)O)N2C(=O)C[C@H]2S1(=O)=O | 0.02 |
|  | O=C(O)[C@H]1/C(=C/CO)O[C@@H]2CC(=O)N21 | 0.03 |
| 0.11 | NC(=O)[C@@H]1CC[C@@H]2CN1C(=O)N2OS(=O)(=O)O (relative stereo) |  |

— ChEMBL document CHEMBL1687818, “Mechanistic studies of the inactivation of TEM-1 and P99 by NXL104, a novel non-beta-lactam beta-lactamase inhibitor” (Antimicrob Agents Chemother, 2010)
